{"source": "ChEMBL document CHEMBL2321845", "about": "“Discovery of 4-Aryl-2-benzoyl-imidazoles as tubulin polymerization inhibitor with potent antiproliferative properties” (J Med Chem, 2013)", "key": {"[1]": {"test": "Cytotoxicity against human MDA-MB-435/LCC6MDR1 cells assessed as growth inhibition after 48 hrs by SRB assay", "assay_type": "functional, cell-based, MDA-MB-435/LCC6 MDR1", "conditions": "Homo sapiens, MDA-MB-435/LCC6 MDR1, 48 h"}, "PPC-1": {"system": "PPC-1", "test": "Cytotoxicity against human PPC1 cells assessed as growth inhibition after 96 hrs by SRB assay", "assay_type": "functional, cell-based", "conditions": "PPC-1, 96 h", "summary_of_the_method": "(§1)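 Plated at 1000–5000 cells/well depending on growth rate and treated with graded compound concentrations for 96 h, three to five replicates. Cell number was measured by SRB: 10% TCA fixation, 0.4% SRB staining, absorbance at 540 nm. IC50 relative to untreated control came from a nonlinear regression fit.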"}, "A-375": {"system": "A-375", "test": "Cytotoxicity against human A375 cells assessed as growth inhibition after 48 hrs by SRB assay", "assay_type": "functional, cell-based", "conditions": "A-375, 48 h", "summary_of_the_method": "(§2)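 Melanoma cells from ATCC, grown in DMEM with 10% FBS at 37°C under 5% CO2. Seeded at 1000–5000 cells/well according to growth rate and exposed to a range of compound concentrations for 48 h, in three to five replicates. Cells were fixed with 10% TCA, stained with 0.4% SRB and read at 540 nm.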"}, "[2]": {"test": "Cytotoxicity against human WM164 cells assessed as growth inhibition after 48 hrs by SRB assay", "assay_type": "functional, cell-based", "conditions": "WM164, 48 h", "summary_of_the_method": "as §2, with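 “nm. IC50 (50% growth inhibition versus untreated control) was taken from nonlinear regression of % survival against concentration.” for “nm.”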"}, "[3]": {"test": "Resistance index, ratio of IC50 for human MDA-MB-435/LCC6 MDR1 cells to IC50 for human MDA-MB-435 cells", "assay_type": "functional"}, "LNCaP": {"system": "LNCaP", "test": "Cytotoxicity against human LNCAP cells assessed as growth inhibition after 96 hrs by SRB assay", "assay_type": "functional, cell-based", "summary_of_the_method": "as §1"}, "PC-3 [4]": {"system": "PC-3", "test": "Cytotoxicity against human PC3 cells assessed as growth inhibition after 96 hrs by SRB assay", "assay_type": "functional, cell-based", "conditions": "PC-3, 96 h", "summary_of_the_method": "as §1"}, "DU-145": {"system": "DU-145", "test": "Cytotoxicity against human DU145 cells assessed as growth inhibition after 96 hrs by SRB assay", "assay_type": "functional, cell-based", "conditions": "Homo sapiens, DU-145, 96 h"}, "MDA-MB-435": {"system": "MDA-MB-435", "test": "Cytotoxicity against human MDA-MB-435 cells assessed as growth inhibition after 48 hrs by SRB assay", "assay_type": "functional, cell-based", "conditions": "MDA-MB-435, 48 h"}, "Bos taurus": {"species_on_record": "Bos taurus", "test": "Competitive binding affinity to bovine brain tubulin after 1 hr by mass spectrometry binding assay in presence of colchicine", "assay_type": "tissue-based"}, "PC-3 [5]": {"system": "PC-3", "test": "Cell cycle arrest in human PC3 cells assessed as accumulation at G2/M phase after 24 hrs by propidium iodide staining based FACS analysis (reference value: 18%)", "assay_type": "functional"}, "Tubulin (Sus scrofa)": {"biological_target": "Tubulin (Sus scrofa) (UniProt P02554+P02550)", "sequence (P02550 whole entry, looked up)": "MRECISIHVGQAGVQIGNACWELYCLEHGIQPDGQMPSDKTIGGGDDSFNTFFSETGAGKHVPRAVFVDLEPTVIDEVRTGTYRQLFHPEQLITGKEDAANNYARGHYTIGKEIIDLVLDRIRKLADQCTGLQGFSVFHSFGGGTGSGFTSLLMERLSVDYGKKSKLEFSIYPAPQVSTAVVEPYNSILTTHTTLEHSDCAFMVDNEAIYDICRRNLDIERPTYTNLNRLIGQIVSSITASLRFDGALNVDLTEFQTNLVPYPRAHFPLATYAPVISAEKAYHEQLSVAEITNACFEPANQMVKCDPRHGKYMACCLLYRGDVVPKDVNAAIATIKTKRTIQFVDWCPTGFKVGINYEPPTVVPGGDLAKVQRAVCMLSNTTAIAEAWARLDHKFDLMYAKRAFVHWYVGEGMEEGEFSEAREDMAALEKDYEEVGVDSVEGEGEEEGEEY", "sequence (P02554 whole entry, looked up)": "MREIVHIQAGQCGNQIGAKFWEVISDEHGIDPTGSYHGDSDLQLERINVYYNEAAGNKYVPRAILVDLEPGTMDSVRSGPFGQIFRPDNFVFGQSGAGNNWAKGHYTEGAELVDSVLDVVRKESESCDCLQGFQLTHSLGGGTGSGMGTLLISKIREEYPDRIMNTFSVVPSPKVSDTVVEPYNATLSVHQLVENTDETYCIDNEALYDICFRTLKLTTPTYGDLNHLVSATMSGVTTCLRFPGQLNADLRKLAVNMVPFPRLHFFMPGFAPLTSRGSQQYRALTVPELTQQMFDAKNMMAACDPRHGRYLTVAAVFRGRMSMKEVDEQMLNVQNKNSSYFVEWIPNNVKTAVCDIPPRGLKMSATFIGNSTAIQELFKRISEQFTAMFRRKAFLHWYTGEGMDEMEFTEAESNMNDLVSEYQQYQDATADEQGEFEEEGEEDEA", "test": "Inhibition of pig brain tubulin polymerization measured every 1 min for 40 mins by microplate reader analysis", "summary_of_the_method": "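Polymerization was followed with a fluorescence-enhanced tubulin polymerization assay kit.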"}}, "note": "Calls of active or inactive are those of the source. The rule behind the calls is not given here."}
{"smiles": "COc1cc(C(=O)c2nc(-c3ccc(C(F)(F)F)cc3)c[nH]2)cc(OC)c1OC", "values": [{"measurement": "IC50", "setting": "[1]", "result": 175, "unit": "nM"}, {"measurement": "IC50", "setting": "PPC-1", "result": 74, "unit": "nM"}, {"measurement": "IC50", "setting": "A-375", "result": 123, "unit": "nM"}, {"measurement": "IC50", "setting": "[2]", "result": 143, "unit": "nM"}, {"measurement": "Ratio IC50", "setting": "[3]", "result": 0.8}, {"measurement": "IC50", "setting": "LNCaP", "result": 47, "unit": "nM"}, {"measurement": "IC50", "setting": "PC-3 [4]", "result": 93, "unit": "nM"}, {"measurement": "IC50", "setting": "DU-145", "result": 210, "unit": "nM"}, {"measurement": "IC50", "setting": "MDA-MB-435", "result": 120, "unit": "nM"}]}
{"smiles": "COc1cc(C(=O)c2nc(-c3ccccc3)c[nH]2)cc(OC)c1OC", "values": [{"measurement": "Activity", "setting": "Bos taurus", "result": "Active"}, {"measurement": "IC50", "setting": "[1]", "result": 11, "unit": "nM"}, {"measurement": "IC50", "setting": "PPC-1", "result": 13, "unit": "nM"}, {"measurement": "Activity", "setting": "PC-3 [5]", "result": "Dose-dependent effect"}, {"measurement": "Activity", "setting": "PC-3 [5]; record 2", "result": "<=70%"}, {"measurement": "IC50", "setting": "A-375", "result": 9, "unit": "nM"}, {"measurement": "IC50", "setting": "[2]", "result": 14, "unit": "nM"}, {"measurement": "Ratio IC50", "setting": "[3]", "result": 0.5}, {"measurement": "IC50", "setting": "LNCaP", "result": 6, "unit": "nM"}, {"measurement": "inhibition", "setting": "Tubulin (Sus scrofa)", "result": "Active"}, {"measurement": "IC50", "setting": "PC-3 [4]", "result": 14, "unit": "nM"}, {"measurement": "IC50", "setting": "DU-145", "result": 22, "unit": "nM"}, {"measurement": "IC50", "setting": "MDA-MB-435", "result": 24, "unit": "nM"}]}
{"smiles": "COc1cc(C(=O)c2nc(-c3ccccc3)cn2C)cc(OC)c1OC", "values": [{"measurement": "IC50", "setting": "[1]", "result": 18, "unit": "nM"}, {"measurement": "IC50", "setting": "PPC-1", "result": 13, "unit": "nM"}, {"measurement": "Activity", "setting": "PC-3 [5]", "result": "Dose-dependent effect"}, {"measurement": "Activity", "setting": "PC-3 [5]; record 2", "result": "<=70%"}, {"measurement": "IC50", "setting": "A-375", "result": 9, "unit": "nM"}, {"measurement": "IC50", "setting": "[2]", "result": 33, "unit": "nM"}, {"measurement": "inhibition", "setting": "Tubulin (Sus scrofa)", "result": "Active"}, {"measurement": "IC50", "setting": "PC-3 [4]", "result": 16, "unit": "nM"}, {"measurement": "IC50", "setting": "DU-145", "result": 26, "unit": "nM"}, {"measurement": "IC50", "setting": "MDA-MB-435", "result": 16, "unit": "nM"}]}
{"smiles": "COc1cc(C(=O)c2nc(-c3ccccc3)cn2-c2ccccn2)cc(OC)c1OC", "values": [{"measurement": "Activity", "setting": "Bos taurus", "result": "Active"}, {"measurement": "IC50", "setting": "[1]", "result": 15, "unit": "nM"}, {"measurement": "IC50", "setting": "PPC-1", "result": 8, "unit": "nM"}, {"measurement": "IC50", "setting": "A-375", "result": 14, "unit": "nM"}, {"measurement": "IC50", "setting": "[2]", "result": 6, "unit": "nM"}, {"measurement": "IC50", "setting": "LNCaP", "result": 20, "unit": "nM"}, {"measurement": "IC50", "setting": "DU-145", "result": 37, "unit": "nM"}, {"measurement": "IC50", "setting": "MDA-MB-435", "result": 11, "unit": "nM"}]}
{"smiles": "CCn1cc(-c2ccccc2)nc1C(=O)c1cc(OC)c(OC)c(OC)c1", "values": [{"measurement": "IC50", "setting": "[1]", "result": 33, "unit": "nM"}, {"measurement": "Activity", "setting": "PC-3 [5]", "result": "Dose-dependent effect"}, {"measurement": "Activity", "setting": "PC-3 [5]; record 2", "result": "<=70%"}, {"measurement": "IC50", "setting": "A-375", "result": 28, "unit": "nM"}, {"measurement": "IC50", "setting": "[2]", "result": 16, "unit": "nM"}, {"measurement": "IC50", "setting": "LNCaP", "result": 29, "unit": "nM"}, {"measurement": "IC50", "setting": "PC-3 [4]", "result": 25, "unit": "nM"}, {"measurement": "IC50", "setting": "DU-145", "result": 66, "unit": "nM"}, {"measurement": "IC50", "setting": "MDA-MB-435", "result": 26, "unit": "nM"}]}
{"smiles": "CC[C@]1(O)C[C@@H]2CN(CCc3c([nH]c4ccccc34)[C@@](C(=O)OC)(c3cc4c(cc3OC)N(C)[C@H]3[C@@](O)(C(=O)OC)[C@H](OC(C)=O)[C@]5(CC)C=CCN6CC[C@]43[C@@H]65)C2)C1", "values": [{"measurement": "Activity", "setting": "Bos taurus", "result": "inactive"}, {"measurement": "inhibition", "setting": "Tubulin (Sus scrofa)", "result": "Dose-dependent effect"}]}
{"smiles": "COc1cc(C(=O)c2nc(-c3ccc(Br)cc3)c[nH]2)cc(OC)c1OC", "values": [{"measurement": "IC50", "setting": "[1]", "result": 43, "unit": "nM"}, {"measurement": "Activity", "setting": "PC-3 [5]", "result": "Dose-dependent effect"}, {"measurement": "Activity", "setting": "PC-3 [5]; record 2", "result": "<=70%"}, {"measurement": "IC50", "setting": "A-375", "result": 29, "unit": "nM"}, {"measurement": "IC50", "setting": "[2]", "result": 31, "unit": "nM"}, {"measurement": "IC50", "setting": "LNCaP", "result": 15, "unit": "nM"}, {"measurement": "IC50", "setting": "PC-3 [4]", "result": 33, "unit": "nM"}, {"measurement": "IC50", "setting": "DU-145", "result": 66, "unit": "nM"}, {"measurement": "IC50", "setting": "MDA-MB-435", "result": 58, "unit": "nM"}]}
